target: Phosphatidylinositol 3-kinase regulatory subunit alpha/4,5-bisphosphate 3-kinase catalytic subunit alpha isoform (Homo sapiens, UniProt P27986+P42336); assay: Inhibition of PI3K p110alpha/p85alpha
Outline: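 Biochemical kinase assay following the kit manufacturer's protocol with a modified kinase buffer (50 mM HEPES pH 7.5, 3 mM MgCl2, 100 mM NaCl, 1 mM EGTA, 0.04% CHAPS, 2 mM TCEP, 0.01 mg/ml BGG); 10 nM enzyme; ATP 50 µM; values are averages of two independent experiments, each in duplicate.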

Chain of Phosphatidylinositol 3-kinase regulatory subunit alpha/4,5-bisphosphate 3-kinase catalytic subunit alpha isoform (P27986 whole entry, canonical isoform): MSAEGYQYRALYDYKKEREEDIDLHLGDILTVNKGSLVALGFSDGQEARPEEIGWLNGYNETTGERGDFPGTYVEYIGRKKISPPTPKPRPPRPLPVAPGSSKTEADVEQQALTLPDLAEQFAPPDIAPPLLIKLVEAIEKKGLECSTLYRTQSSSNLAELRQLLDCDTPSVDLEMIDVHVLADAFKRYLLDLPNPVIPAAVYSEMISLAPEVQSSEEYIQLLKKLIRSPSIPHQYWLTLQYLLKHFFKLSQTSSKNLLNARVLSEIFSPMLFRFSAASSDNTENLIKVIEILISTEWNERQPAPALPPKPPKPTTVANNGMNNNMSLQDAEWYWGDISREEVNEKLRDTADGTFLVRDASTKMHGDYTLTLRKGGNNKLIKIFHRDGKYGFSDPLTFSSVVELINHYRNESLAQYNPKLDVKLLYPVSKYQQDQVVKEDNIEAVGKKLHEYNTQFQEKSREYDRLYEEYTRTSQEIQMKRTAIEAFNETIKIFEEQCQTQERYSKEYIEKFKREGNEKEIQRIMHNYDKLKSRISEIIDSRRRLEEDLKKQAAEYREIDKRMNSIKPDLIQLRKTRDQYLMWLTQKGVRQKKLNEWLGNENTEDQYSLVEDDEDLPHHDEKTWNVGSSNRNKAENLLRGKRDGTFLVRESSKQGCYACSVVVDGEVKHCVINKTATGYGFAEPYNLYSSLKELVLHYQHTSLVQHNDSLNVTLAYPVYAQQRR
Chain of Phosphatidylinositol 3-kinase regulatory subunit alpha/4,5-bisphosphate 3-kinase catalytic subunit alpha isoform (P42336 whole entry, canonical isoform): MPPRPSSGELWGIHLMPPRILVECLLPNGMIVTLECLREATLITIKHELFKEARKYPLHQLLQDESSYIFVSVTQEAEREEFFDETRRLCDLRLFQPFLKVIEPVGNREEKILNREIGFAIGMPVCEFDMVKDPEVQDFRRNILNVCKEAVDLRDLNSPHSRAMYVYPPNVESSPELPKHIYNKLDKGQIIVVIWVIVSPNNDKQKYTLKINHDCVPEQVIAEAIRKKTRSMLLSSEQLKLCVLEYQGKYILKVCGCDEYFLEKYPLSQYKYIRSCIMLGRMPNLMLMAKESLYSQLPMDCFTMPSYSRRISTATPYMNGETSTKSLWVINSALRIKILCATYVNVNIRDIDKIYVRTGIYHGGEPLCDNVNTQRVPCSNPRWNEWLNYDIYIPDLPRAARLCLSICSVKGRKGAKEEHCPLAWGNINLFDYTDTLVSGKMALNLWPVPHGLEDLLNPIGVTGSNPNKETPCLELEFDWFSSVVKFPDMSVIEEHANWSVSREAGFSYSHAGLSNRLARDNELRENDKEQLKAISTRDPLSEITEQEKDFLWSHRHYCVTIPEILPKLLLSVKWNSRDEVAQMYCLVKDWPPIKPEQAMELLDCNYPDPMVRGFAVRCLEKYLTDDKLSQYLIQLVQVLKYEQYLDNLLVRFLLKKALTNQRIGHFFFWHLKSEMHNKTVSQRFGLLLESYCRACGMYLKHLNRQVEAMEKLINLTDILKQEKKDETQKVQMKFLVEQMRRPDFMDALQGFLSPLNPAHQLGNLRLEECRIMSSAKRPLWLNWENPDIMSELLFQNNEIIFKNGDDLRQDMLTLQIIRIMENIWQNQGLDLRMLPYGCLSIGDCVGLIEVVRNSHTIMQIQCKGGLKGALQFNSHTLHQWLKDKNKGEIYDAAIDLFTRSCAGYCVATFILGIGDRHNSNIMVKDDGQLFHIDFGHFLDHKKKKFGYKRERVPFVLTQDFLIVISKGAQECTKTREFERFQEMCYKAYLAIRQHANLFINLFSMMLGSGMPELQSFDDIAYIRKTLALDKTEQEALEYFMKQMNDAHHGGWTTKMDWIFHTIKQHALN

Q: `O=C(NCCN1CCOCC1)c1cn2cc(-c3cccc4[nH]ncc34)nc(N3CCOCC3)c2n1` was tested. Which IC50 did it give?
A: 38 nM

Q: How did the IC50 turn out when `CNC(=O)c1cn2cc(-c3cccc4[nH]ncc34)nc(N3CCOCC3)c2n1` was run?
A: 110 nM

Q: How did the IC50 turn out when `Oc1cccc(-c2cn3cc(CN4CCOCC4)nc3c(N3CCOCC3)n2)c1` was run?
A: 444 nM

Q: With `CCNC(=O)c1cn2cc(-c3cccc4[nH]ncc34)nc(N3CCOCC3)c2n1` as the compound, how does the IC50 read?
A: 92 nM

Q: Which IC50 does the source give for `Oc1cccc(-c2cn3cc(C4CC4)nc3c(N3CCOCC3)n2)c1` here?
A: 340 nM

Q: `O=C1CN(Cc2cn3cc(-c4cccc(O)c4)nc(N4CCOCC4)c3n2)CCN1` was tested. Which IC50 did it give?
A: 540 nM

Q: `OCc1cn2cc(-c3cccc(O)c3)nc(N3CCOCC3)c2n1` was tested. Which IC50 did it give?
A: 639 nM

Q: For `CC(=O)N1CCN(Cc2cn3cc(-c4cccc(O)c4)nc(N4CCOCC4)c3n2)CC1`, which IC50 is on record?
A: 451 nM

Q: With `Cc1cn2cc(-c3cccc(O)c3)nc(N3CCOCC3)c2n1` as the compound, how does the IC50 read?
A: 96 nM

Q: `Oc1cccc(-c2cn3cc(C(F)(F)F)nc3c(N3CCOCC3)n2)c1` was tested. Which IC50 did it give?
A: 108 nM
